Measured values reported in ChEMBL document CHEMBL4038333, “Nonacidic Farnesoid X Receptor Modulators” (J Med Chem, 2017).
Calls of active or inactive are those of the source. The rule behind the calls is not given here.

Key:
[1] = target: Nuclear receptor subfamily 1 group I member 2 (Homo sapiens, UniProt O75469); test: Transactivation of GAL4-tagged human PXR isoform 1 ligand binding domain (138 to 434 residues) expressed in HEK293T cells at 1 uM after 12 to 14 hrs by dual-glo luciferase reporter gene assay; assay type: cell-based; settings: hek-293t
Nuclear receptor subfamily 1 group I member 2, sequence (O75469 whole entry, the tested form may be a part, canonical isoform): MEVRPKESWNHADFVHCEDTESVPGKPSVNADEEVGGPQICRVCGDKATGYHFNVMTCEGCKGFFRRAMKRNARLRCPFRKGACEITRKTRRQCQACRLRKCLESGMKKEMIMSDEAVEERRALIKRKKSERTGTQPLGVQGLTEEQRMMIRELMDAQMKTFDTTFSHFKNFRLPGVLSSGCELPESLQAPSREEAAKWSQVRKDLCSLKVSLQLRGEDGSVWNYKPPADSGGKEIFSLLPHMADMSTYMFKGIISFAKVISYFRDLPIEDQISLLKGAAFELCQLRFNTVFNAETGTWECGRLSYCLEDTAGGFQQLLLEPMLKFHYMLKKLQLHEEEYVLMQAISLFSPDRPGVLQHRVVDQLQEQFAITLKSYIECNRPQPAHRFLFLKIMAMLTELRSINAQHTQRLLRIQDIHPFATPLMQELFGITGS
Summary of the method: (§1)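 Run as a selectivity screen against each listed receptor (14 nuclear receptors plus TGR5), in both agonist and antagonist modes. Test concentration was 1 µM, with n = 3.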

Bile acid receptor = target: T1, Bile acid receptor (Homo sapiens, UniProt Q96RI1); test: Transactivation of human FXR expressed in human HeLa cells co-expressing BSEP after 24 hrs by dual-glo luciferase reporter gene assay; assay type: cell-based; settings: read-out: EC50
T1 sequence (Q96RI1 whole entry): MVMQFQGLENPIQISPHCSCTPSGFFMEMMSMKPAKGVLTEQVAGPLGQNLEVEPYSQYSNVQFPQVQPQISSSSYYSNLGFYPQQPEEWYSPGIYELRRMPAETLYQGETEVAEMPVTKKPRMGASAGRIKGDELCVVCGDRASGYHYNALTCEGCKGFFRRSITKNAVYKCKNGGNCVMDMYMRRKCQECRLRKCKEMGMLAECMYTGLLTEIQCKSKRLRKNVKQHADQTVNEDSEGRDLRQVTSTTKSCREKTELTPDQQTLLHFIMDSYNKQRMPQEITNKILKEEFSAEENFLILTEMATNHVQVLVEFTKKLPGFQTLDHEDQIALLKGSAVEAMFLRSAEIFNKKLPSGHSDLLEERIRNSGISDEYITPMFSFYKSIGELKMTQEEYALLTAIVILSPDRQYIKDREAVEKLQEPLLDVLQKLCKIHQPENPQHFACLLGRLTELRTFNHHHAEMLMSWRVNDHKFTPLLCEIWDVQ
Summary of the method: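 Full-length reporter system with constitutive expression of hFXR and hRXR. A constitutive Renilla luciferase served for normalization and as a toxicity control. Maximum relative activation was expressed against a reference FXR agonist at 3 µM, set as 100%.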

HeLa [2] = test: Selectivity ratio for human FXR expressed in human HeLa cells co-expressing BSEP over GAL4-tagged human RXRgamma ligand binding domain (229 to 463 residues) expressed in HEK293T cells; assay type: cell-based
HeLa [3] = test: Selectivity ratio for human FXR expressed in human HeLa cells co-expressing BSEP over GAL4-tagged human PPARgamma ligand binding domain expressed in HEK293T cells; assay type: cell-based
[4] = target: T2, Bile acid receptor (Homo sapiens) (UniProt Q96RI1); test: Modulation of FXR in human HepG2 cells assessed as suppression of CYP7A1 mRNA expression at 10 nM by qRT-PCR analysis; assay type: cell-based
T2 sequence (whole entry): T1 sequence (Q96RI1 whole entry)
Summary of the method: (§2)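 HepG2 hepatocarcinoma cells were incubated with the compound at 10 nM. FXR target-gene mRNA was quantified by qRT-PCR (n = 3), with significance at p < 0.05, 0.01 and 0.001.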

[5] = target: Retinoic acid receptor beta (Homo sapiens) (UniProt P10826); test: Antagonist activity at GAL4-tagged human RARbeta1 ligand binding domain (177 to 455 residues) expressed in HEK293T cells at 1 uM after 12 to 14 hrs by dual-glo luciferase reporter gene assay; assay type: cell-based; settings: HEK-293T; summary of the method: as §1
Retinoic acid receptor beta (Homo sapiens), sequence (P10826 whole entry, the tested form may be a part): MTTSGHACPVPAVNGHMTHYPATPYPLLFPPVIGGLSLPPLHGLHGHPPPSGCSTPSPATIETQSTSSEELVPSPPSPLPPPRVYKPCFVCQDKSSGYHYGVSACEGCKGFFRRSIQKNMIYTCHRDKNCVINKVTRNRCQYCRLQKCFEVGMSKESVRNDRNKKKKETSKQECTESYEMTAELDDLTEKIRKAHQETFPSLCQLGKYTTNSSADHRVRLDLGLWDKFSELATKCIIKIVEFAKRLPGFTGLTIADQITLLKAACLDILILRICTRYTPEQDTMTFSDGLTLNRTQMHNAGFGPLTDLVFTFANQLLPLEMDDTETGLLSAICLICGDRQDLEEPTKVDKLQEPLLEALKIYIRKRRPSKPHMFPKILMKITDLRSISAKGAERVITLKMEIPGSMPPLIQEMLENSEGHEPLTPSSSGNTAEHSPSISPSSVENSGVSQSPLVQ

[6] = target: Peroxisome proliferator-activated receptor alpha (Homo sapiens) (UniProt Q07869); test: Antagonist activity at GAL4-tagged human PPARalpha ligand binding domain expressed in HEK293T cells at 1 uM after 12 to 14 hrs by dual-glo luciferase reporter gene assay; assay type: cell-based; settings: HEK-293T; summary of the method: as §1
Peroxisome proliferator-activated receptor alpha (Homo sapiens), sequence (Q07869 whole entry, the tested form may be a part, canonical isoform): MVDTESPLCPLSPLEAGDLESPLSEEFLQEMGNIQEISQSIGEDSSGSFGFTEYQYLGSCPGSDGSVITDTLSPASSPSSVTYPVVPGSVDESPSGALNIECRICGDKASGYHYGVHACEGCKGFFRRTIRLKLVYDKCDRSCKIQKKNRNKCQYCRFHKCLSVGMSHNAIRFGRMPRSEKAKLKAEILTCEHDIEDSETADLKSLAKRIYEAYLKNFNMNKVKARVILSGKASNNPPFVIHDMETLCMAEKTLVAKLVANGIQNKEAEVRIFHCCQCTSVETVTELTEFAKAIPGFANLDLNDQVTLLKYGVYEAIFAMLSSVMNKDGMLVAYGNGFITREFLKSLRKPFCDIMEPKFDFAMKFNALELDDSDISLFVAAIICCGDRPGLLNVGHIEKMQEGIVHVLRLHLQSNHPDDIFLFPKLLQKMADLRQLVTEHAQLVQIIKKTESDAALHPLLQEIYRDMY

[7] = target: Vitamin D3 receptor (Homo sapiens) (UniProt P11473); test: Transactivation of GAL4-tagged human VDR isoform 1 ligand binding domain (119 to 427 residues) expressed in HEK293T cells at 1 uM after 12 to 14 hrs by dual-glo luciferase reporter gene assay; assay type: cell-based; settings: HEK-293T; summary of the method: as §1
Vitamin D3 receptor (Homo sapiens), sequence (P11473 whole entry, the tested form may be a part, canonical isoform): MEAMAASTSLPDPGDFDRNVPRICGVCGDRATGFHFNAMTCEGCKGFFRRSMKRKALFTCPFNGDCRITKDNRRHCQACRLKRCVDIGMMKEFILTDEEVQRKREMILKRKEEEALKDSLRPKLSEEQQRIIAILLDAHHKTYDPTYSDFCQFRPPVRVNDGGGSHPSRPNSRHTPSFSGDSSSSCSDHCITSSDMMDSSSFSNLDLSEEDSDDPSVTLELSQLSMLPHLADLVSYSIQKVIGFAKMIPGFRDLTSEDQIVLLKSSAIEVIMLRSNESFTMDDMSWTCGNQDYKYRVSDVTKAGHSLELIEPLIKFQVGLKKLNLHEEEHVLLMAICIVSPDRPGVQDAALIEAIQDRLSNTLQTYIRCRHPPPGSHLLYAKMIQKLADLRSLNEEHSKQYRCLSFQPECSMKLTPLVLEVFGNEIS

[8] = target: Retinoic acid receptor RXR-alpha (Homo sapiens) (UniProt P19793); test: Antagonist activity at GAL4-tagged human RXRalpha ligand binding domain (225 to 462 residues) expressed in HEK293T cells at 1 uM after 12 to 14 hrs by dual-glo luciferase reporter gene assay; assay type: cell-based; settings: HEK-293T; summary of the method: as §1
Retinoic acid receptor RXR-alpha (Homo sapiens), sequence (P19793 whole entry, the tested form may be a part, canonical isoform): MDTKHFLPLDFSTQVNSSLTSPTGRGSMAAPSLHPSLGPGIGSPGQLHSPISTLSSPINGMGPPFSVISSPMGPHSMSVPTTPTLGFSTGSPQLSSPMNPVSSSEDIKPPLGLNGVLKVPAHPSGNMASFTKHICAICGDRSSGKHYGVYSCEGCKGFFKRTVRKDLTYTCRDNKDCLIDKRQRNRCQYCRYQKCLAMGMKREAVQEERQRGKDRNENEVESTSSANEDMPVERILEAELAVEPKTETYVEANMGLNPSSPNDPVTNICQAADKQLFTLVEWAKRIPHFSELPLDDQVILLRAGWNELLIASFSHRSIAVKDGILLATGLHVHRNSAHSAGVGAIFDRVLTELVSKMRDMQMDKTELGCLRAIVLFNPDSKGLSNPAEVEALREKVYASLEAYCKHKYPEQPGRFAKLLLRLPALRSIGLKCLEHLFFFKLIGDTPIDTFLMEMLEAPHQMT

HeLa [9] = test: Selectivity ratio for human FXR expressed in human HeLa cells co-expressing BSEP over GAL4-tagged human VDR isoform 1 ligand binding domain (119 to 427 residues) expressed in HEK293T cells; assay type: cell-based
[10] = target: T2, Bile acid receptor (Homo sapiens); test: Modulation of FXR in human HepG2 cells assessed as suppression of SREBP1c mRNA expression at 10 nM by qRT-PCR analysis; assay type: cell-based; summary of the method: as §2
[11] = target: Retinoic acid receptor RXR-beta (Homo sapiens) (UniProt P28702); test: Antagonist activity at GAL4-tagged human RXRbeta isoform 1 ligand binding domain (294 to 533 residues) expressed in HEK293T cells at 1 uM after 12 to 14 hrs by dual-glo luciferase reporter gene assay; assay type: cell-based; settings: HEK-293T; summary of the method: as §1
Retinoic acid receptor RXR-beta (Homo sapiens), sequence (P28702 whole entry, the tested form may be a part, canonical isoform): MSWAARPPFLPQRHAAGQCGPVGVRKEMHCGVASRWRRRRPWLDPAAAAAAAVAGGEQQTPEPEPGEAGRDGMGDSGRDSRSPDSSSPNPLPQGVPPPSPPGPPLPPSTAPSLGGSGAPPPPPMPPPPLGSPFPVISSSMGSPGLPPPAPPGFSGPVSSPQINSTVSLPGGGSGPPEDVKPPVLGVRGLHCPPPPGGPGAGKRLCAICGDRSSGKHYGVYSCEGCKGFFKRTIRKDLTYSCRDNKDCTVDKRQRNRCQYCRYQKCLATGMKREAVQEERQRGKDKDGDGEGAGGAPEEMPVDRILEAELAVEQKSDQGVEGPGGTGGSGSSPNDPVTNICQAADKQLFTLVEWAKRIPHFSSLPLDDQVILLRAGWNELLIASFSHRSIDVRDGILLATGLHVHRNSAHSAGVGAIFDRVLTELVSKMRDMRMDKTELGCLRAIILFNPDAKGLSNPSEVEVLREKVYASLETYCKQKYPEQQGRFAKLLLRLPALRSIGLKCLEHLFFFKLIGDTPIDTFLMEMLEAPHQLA

[12] = target: T2, Bile acid receptor (Homo sapiens); test: Modulation of FXR in human HepG2 cells assessed as induction of BSEP mRNA expression at 10 nM by qRT-PCR analysis; assay type: cell-based; summary of the method: as §2
[13] = Lipophilicity, logD of compound at pH 7.4 by LC-MS analysis; assay type: physicochemical; settings: buffer, read-out: logD
[14] = target: Retinoic acid receptor alpha (Homo sapiens) (UniProt P10276); test: Antagonist activity at GAL4-tagged human RARalpha1 ligand binding domain (177 to 462 residues) expressed in HEK293T cells at 1 uM after 12 to 14 hrs by dual-glo luciferase reporter gene assay; assay type: cell-based; settings: HEK-293T; summary of the method: as §1
Retinoic acid receptor alpha (Homo sapiens), sequence (P10276 whole entry, the tested form may be a part): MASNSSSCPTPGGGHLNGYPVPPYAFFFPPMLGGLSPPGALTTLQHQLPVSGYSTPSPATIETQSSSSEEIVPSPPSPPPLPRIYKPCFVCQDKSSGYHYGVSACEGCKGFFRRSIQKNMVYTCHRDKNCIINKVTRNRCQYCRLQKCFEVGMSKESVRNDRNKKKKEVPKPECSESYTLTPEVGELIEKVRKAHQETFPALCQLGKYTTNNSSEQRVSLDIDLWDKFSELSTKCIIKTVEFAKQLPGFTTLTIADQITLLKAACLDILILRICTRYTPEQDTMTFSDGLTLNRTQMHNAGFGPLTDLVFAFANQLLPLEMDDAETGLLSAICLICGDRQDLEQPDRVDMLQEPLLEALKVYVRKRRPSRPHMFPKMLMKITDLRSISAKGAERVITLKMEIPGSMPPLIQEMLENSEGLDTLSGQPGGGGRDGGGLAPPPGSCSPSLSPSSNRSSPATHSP

[15] = target: T2, Bile acid receptor (Homo sapiens); test: Modulation of FXR in human HepG2 cells assessed as induction of PPARalpha mRNA expression at 10 nM by qRT-PCR analysis; assay type: cell-based; summary of the method: as §2
HeLa [16] = test: Selectivity ratio for human FXR expressed in human HeLa cells co-expressing BSEP over GAL4-tagged human RARgamma isoform 1 ligand binding domain (179 to 454 residues) expressed in HEK293T cells; assay type: cell-based
[17] = target: G-protein coupled bile acid receptor 1 (Homo sapiens) (UniProt Q8TDU6); test: Antagonist activity at TGR5 (unknown origin) expressed in HEK293T cells at 1 uM after 12 to 14 hrs by dual-glo luciferase reporter gene assay; assay type: cell-based; summary of the method: as §1
G-protein coupled bile acid receptor 1 (Homo sapiens), sequence (Q8TDU6 whole entry, the tested form may be a part): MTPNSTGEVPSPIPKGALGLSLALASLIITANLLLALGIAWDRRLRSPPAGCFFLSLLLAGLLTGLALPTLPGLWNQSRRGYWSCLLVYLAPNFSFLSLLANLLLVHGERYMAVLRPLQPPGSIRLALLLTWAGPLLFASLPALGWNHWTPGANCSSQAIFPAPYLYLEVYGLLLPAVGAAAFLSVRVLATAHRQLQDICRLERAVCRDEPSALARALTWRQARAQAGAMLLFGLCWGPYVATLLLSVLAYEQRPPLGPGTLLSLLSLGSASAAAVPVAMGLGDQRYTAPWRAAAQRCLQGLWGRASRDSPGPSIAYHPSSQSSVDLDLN

HeLa [18] = test: Selectivity ratio for human FXR expressed in human HeLa cells co-expressing BSEP over GAL4-tagged human RARbeta1 ligand binding domain (177 to 455 residues) expressed in HEK293T cells; assay type: cell-based
[19] = target: Retinoic acid receptor RXR-alpha (Homo sapiens) (UniProt P19793); test: Transactivation of GAL4-tagged human RXRalpha ligand binding domain (225 to 462 residues) expressed in HEK293T cells at 1 uM after 12 to 14 hrs by dual-glo luciferase reporter gene assay; assay type: cell-based; settings: HEK-293T; summary of the method: as §1
[20] = target: G-protein coupled bile acid receptor 1 (Homo sapiens) (UniProt Q8TDU6); test: Agonist activity at TGR5 (unknown origin) expressed in HEK293T cells at 1 uM after 12 to 14 hrs by dual-glo luciferase reporter gene assay; assay type: cell-based; summary of the method: as §1
[21] = target: Retinoic acid receptor RXR-gamma (Homo sapiens) (UniProt P48443); test: Transactivation of GAL4-tagged human RXRgamma ligand binding domain (229 to 463 residues) expressed in HEK293T cells at 1 uM after 12 to 14 hrs by dual-glo luciferase reporter gene assay; assay type: cell-based; settings: HEK-293T; summary of the method: as §1
Retinoic acid receptor RXR-gamma (Homo sapiens), sequence (P48443 whole entry, the tested form may be a part): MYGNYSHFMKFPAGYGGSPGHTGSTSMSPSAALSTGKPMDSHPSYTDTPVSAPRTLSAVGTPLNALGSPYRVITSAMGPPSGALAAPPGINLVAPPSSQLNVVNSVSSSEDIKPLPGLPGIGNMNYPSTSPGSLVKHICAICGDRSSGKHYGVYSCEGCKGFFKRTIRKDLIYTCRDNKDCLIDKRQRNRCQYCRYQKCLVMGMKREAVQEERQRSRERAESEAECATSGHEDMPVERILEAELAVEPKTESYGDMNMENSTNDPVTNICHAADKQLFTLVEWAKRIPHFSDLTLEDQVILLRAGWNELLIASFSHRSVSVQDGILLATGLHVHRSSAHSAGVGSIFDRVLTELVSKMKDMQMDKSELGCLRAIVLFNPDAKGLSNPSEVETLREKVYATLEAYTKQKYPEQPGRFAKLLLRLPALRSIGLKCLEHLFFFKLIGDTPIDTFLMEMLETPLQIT

[22] = target: Peroxisome proliferator-activated receptor delta (Homo sapiens) (UniProt Q03181); test: Transactivation of GAL4-tagged human PPARdelta ligand binding domain expressed in HEK293T cells at 1 uM after 12 to 14 hrs by dual-glo luciferase reporter gene assay; assay type: cell-based; settings: HEK-293T; summary of the method: as §1
Peroxisome proliferator-activated receptor delta (Homo sapiens), sequence (Q03181 whole entry, the tested form may be a part): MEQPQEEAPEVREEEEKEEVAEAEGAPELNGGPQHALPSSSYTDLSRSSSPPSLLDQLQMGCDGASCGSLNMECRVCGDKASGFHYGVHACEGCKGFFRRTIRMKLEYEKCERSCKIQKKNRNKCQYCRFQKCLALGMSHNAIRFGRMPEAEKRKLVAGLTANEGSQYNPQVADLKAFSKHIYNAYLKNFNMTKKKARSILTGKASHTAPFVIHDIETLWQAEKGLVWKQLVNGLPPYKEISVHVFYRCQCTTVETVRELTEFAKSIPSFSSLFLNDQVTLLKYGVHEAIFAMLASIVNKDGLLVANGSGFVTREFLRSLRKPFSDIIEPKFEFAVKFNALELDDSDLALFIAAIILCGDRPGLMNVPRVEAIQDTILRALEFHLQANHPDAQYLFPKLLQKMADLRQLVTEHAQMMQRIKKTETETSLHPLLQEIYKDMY

With `COc1ccc(CNc2c(-c3cc(Cl)ccn3)nc3ccc(Cl)cn23)cc1` the Activity [1] was “Not Active”, the EC50 (Bile acid receptor) was 300 pM and the Selectivity ratio (HeLa [2]) was 3000. For the same molecule, the Selectivity ratio (HeLa [3]) was 3000, the Activity [4] was “Active” and the inhibition [5] was “inactive”. For the same molecule, the inhibition [6] was “inactive”, the Activity [7] was “inactive” and the inhibition [8] was “inactive”. The Selectivity ratio (HeLa [9]) was 3000, the Activity [10] was “Active” and the inhibition [11] was “inactive”. For the same molecule, the Activity [12] was “Active”, the logD [13] was 1.69 and the inhibition [14] was “inactive”. For the same molecule, the Activity [15] was “Active”, the Selectivity ratio (HeLa [16]) was 3000 and the inhibition [17] was “inactive”. The Selectivity ratio (HeLa [18]) was 3000, the Activity [19] was “inactive” and the Activity [20] was “inactive”. The Activity [21] was “inactive” and the Activity [22] was “inactive”.
